Measurements from ChEMBL document CHEMBL1938387 (J Med Chem, 2011).
Calls of active or inactive are those of the source. No cut-off for these calls is given here.

Legend:
HT-29 = assay: Growth inhibition of human HT-29 cells after 72 hrs by methylene blue assay; type: functional, cell-based; conditions: HT-29, 72 h
Summary of the method: (§1)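 HT29, KB and MKN45 cells grown in DMEM, MEM or RPMI 1640 with 10% FBS at 37 °C in 5% CO2. Seeded at 8000−20000 cells/mL/well and allowed to adhere overnight. Exposed to various drug concentrations for 72 h, then methylene blue stain extracted with 1% N-lauroylsarcosine and A595 read. IC50 taken relative to untreated cells; means and standard errors, ≥3 independent experiments in duplicate.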

KB = assay: Growth inhibition of human KB cells after 72 hrs by methylene blue assay; type: functional, cell-based; summary of the method: as §1
MKN-45 = assay: Growth inhibition of human MKN45 cells after 72 hrs by methylene blue assay; type: functional, cell-based; conditions: MKN-45, 72 h; summary of the method: as §1
[1] = Growth inhibition of human KB-7d cells after 72 hrs by methylene blue assay; type: functional, cell-based; conditions: KB7D
Summary of the method: (§2)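 Resistant KB sublines were maintained in extra drug: KB-Vin10 in 10 nM vincristine, KB-S15 in 50 nM paclitaxel, KB-7D in 7 μM VP16. Cells were kept drug-free for 3 days before harvest. Seeded at 8000−20000 cells/mL/well and exposed 72 h. Read by methylene blue, A595 after N-lauroylsarcosine extraction. Means and standard errors of ≥3 experiments in duplicate.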

[2] = Growth inhibition of human KB-VIN10 cells after 72 hrs by methylene blue assay; type: functional, cell-based; conditions: KB-VIN10, 72 h; summary of the method: as §2
[3] = Growth inhibition of human KB-S15 cells after 72 hrs by methylene blue assay; type: functional, cell-based; conditions: KB-S15, 72 h; summary of the method: as §2
[4] = (§3) Inhibition of bovine brain tubulin polymerization measured every 30 sec for 30 mins by turbidimetric assay; set-up: species or system Bos taurus
Bos taurus [5] = species on record: Bos taurus; assay: Displacement of [3H]cholchicine from bovine brain tubulin at 1 uM after 2 hrs by scintillation counting
Bos taurus [6] = species on record: Bos taurus; assay: Displacement of [3H]cholchicine from bovine brain tubulin at 5 uM after 2 hrs by scintillation counting
HUVEC [7] = assay: Antiangiogenic activity in HUVEC assessed as inhibition of capillary tube formation after 4 hrs by Matrigel matrix assay; type: functional, cell-based; conditions: Homo sapiens
Summary of the method: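 HUVECs seeded at 2 × 10^4 cells/well on Matrigel in M199 with 20% FBS and 20 ng/mL VEGF. Capillaries formed over 4 h before test compound or DMSO vehicle was added. Imaged at addition and 4 h later. Capillary tube networks counted manually under a microscope at 100×, expressed relative to vehicle control. Mean ± SD of three separate experiments.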

Bos taurus [8] = species on record: Bos taurus; assay: as §3
HUVEC [9] = assay: Cytotoxicity against HUVEC assessed as reduction in cell viability at 15 to 120 uM; type: cell-based; conditions: human
Bos taurus [10] = species on record: Bos taurus; assay: Inhibition of bovine brain tubulin polymerization at 5 uM measured every 30 sec for 30 mins by turbidimetric assay
Bos taurus [11] = species on record: Bos taurus; assay: Displacement of [3H]cholchicine from bovine brain tubulin after 2 hrs by scintillation counting
Summary of the method: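 Scintillation proximity assay: 0.08 μM [3H]colchicine plus test compound and 0.5 μg biotin-labeled tubulin in 80 mM PIPES pH 6.8, 1 mM EGTA, 10% glycerol, 1 mM MgCl2, 1 mM GTP, 2 h at 37 °C. Streptavidin SPA beads (80 μg) then added and counts read directly by scintillation counter.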

| SMILES | IC50 (HT-29) | IC50 (KB) | IC50 (MKN-45) | IC50 [1] | IC50 [2] | IC50 [3] | further results |
| --- | --- | --- | --- | --- | --- | --- | --- |
| COc1cc(Nc2ccc3c(N)c(OC)ccc3n2)cc(OC)c1OC | > 5000 nM | > 5000 nM | > 5000 nM |  |  |  |  |
| COc1cc(Sc2ccc3c(N)c(OC)ccc3n2)cc(OC)c1OC | 40 nM | 59 nM | 28 nM |  |  |  |  |
| COc1cc(C(=O)c2ccc3c(Cl)c(OC)ccc3n2)cc(OC)c1OC | 51 nM | 45 nM | 60 nM |  |  |  |  |
| COc1cc2c(c(OC)c1OC)-c1ccc(OC)c(=O)cc1[C@@H](NC(C)=O)CC2 [COLCHICINE] | 16.2 nM |  | 19.2 nM |  |  |  |  |
| COc1cc([C@@H]2c3cc4c(cc3[C@@H](O[C@@H]3O[C@@H]5CO[C@@H](C)O[C@H]5[C@H](O)[C@H]3O)[C@H]3COC(=O)[C@H]23)OCO4)cc(OC)c1O [ETOPOSIDE] |  |  |  | 54000 nM | 23000 nM | 3500 nM |  |
| COc1cc(Oc2ccc3c(N)c(OC)ccc3n2)cc(OC)c1OC | 139 nM | 31 nM | 61 nM | 76.2 nM | 78.8 nM | 42.9 nM | IC50 [4]: 5800 nM; inhibition (Bos taurus [5]): 44%; inhibition (Bos taurus [6]): 60% |
| COc1cc(-c2ccc3c(N)c(OC)ccc3n2)cc(OC)c1OC | > 5000 nM | > 5000 nM | > 5000 nM |  |  |  |  |
| COc1cc(C(=O)c2ccc3c(O)c(OC)ccc3n2)cc(OC)c1OC | 3.1 nM | 2.8 nM | 4.5 nM | 9.2 nM | 5.8 nM | 5.2 nM | Activity (HUVEC [7]): Dose-dependent effect; inhibition (Bos taurus [8]): Dose-dependent effect; IC50 [4]: 1500 nM; Activity (HUVEC [9]): Non-toxic; inhibition (Bos taurus [10]): Active; inhibition (Bos taurus [5]): 91%; inhibition (Bos taurus [6]): 97% |
| CC(=O)O[C@H]1C(=O)[C@@]2(C)[C@H]([C@H](OC(=O)c3ccccc3)[C@]3(O)C[C@H](OC(=O)[C@H](O)[C@@H](NC(=O)c4ccccc4)c4ccccc4)C(C)=C1C3(C)C)[C@]1(OC(C)=O)CO[C@@H]1C[C@@H]2O [PACLITAXEL] |  |  |  | 7.9 nM | 16500 nM | 273 nM |  |
| COc1cc(C(=O)c2ccc3c(Br)c(OC)ccc3n2)cc(OC)c1OC | 195 nM | 108 nM | 167 nM |  |  |  |  |
| CC[C@]1(O)C[C@H]2CN(CCc3c([nH]c4ccccc34)[C@@](C(=O)OC)(c3cc4c(cc3OC)N(C=O)[C@H]3[C@@](O)(C(=O)OC)[C@H](OC(C)=O)[C@]5(CC)C=CCN6CC[C@]43[C@@H]65)C2)C1 [VINCRISTINE] |  |  |  | 1.2 nM | 90.1 nM | 17.6 nM |  |
| COc1cc(S(=O)(=O)c2ccc3c(N)c(OC)ccc3n2)cc(OC)c1OC | 16 nM | 18 nM | 4 nM | 2.4 nM | 2.8 nM | 2.5 nM | inhibition (Bos taurus [11]): Dose-dependent effect; inhibition (Bos taurus [8]): Dose-dependent effect; IC50 [4]: 2000 nM; inhibition (Bos taurus [10]): Active; inhibition (Bos taurus [5]): 65%; inhibition (Bos taurus [6]): 85% |
| COc1cc(C(=O)c2ccc3c(I)c(OC)ccc3n2)cc(OC)c1OC | 1090 nM | 451 nM | 819 nM |  |  |  |  |
